From ChEMBL document CHEMBL3232922, “Discovery and SAR of 6-alkyl-2,4-diaminopyrimidines as histamine H₄ receptor antagonists” (J Med Chem, 2014)
Active and inactive are the calls of the source. The calls are words filed in the database; no cut-off is given here.

How the values were obtained:
[1] = Clearance in beagle dog at 2 mg/kg, iv; format: ADME, organism-based, Canis lupus familiaris; design: dose 2 mg/kg, route intravenous; settings: beagle, in vivo
[2] = Tmax in mouse brain at 5 mg/kg, po administered as single dose by LC-MS/MS analysis; format: ADME, organism-based; design: dose 5 mg/kg, route oral
Outline: (§1)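 Mice received one oral dose of 5 mg/kg. Brain, liver and kidneys were surgically removed from three mice per time point for up to 96 h after dosing. Tissue drug levels were measured by LC–MS/MS with a lower limit of quantitation of 1 ng/g. Tmax and t1/2 are reported as means.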

[3] = AUC in rat at 2 mg/kg, iv; format: ADME, organism-based; design: dose 2 mg/kg, route intravenous; settings: plasma
[4] = Half life in monkey liver microsomes; format: ADME, Macaca mulatta; settings: rhesus monkey
Histamine H4 receptor [5] = target: T1, Histamine H4 receptor (Cavia porcellus, UniProt Q91ZY3); test: Binding affinity to guinea pig histamine H4 receptor
T1 sequence (Q91ZY3 whole entry): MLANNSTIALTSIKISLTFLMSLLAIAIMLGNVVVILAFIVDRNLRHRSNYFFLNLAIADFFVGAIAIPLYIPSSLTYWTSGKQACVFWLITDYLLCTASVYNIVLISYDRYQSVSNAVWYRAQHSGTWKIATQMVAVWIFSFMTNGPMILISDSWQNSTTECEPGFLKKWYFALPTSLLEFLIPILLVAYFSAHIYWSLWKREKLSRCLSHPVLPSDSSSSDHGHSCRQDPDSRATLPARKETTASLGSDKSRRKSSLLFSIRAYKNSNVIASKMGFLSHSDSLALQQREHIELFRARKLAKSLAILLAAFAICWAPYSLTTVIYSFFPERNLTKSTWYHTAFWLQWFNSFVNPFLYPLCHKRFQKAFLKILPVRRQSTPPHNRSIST

[6] = Volume of distribution at steady state in Sprague-Dawley rat at 2 mg/kg, iv; format: ADME, organism-based; design: dose 2 mg/kg, route intravenous; settings: Sprague-Dawley, in vivo, read-out: Vdss
[7] = Ratio of drug level in brain to plasma in mouse at 5 mg/kg, po administered as single dose […] by LC-MS/MS analysis; format: ADME, organism-based; design: dose 5 mg/kg, route oral; settings: brain and plasma
[8] = Half life in beagle dog at 2 mg/kg, iv; format: ADME, organism-based, Canis lupus familiaris; design: dose 2 mg/kg, route intravenous; settings: in vivo
[9] = Clearance in Sprague-Dawley rat at 2 mg/kg, iv; format: ADME, organism-based; design: dose 2 mg/kg, route intravenous; settings: Sprague-Dawley, in vivo
[10] = Binding affinity to dog histamine H4 receptor; design: species or system Canis lupus familiaris
[11] = Half life in mouse kidney at 5 mg/kg, po administered as single dose by LC-MS/MS analysis; format: ADME, organism-based; design: dose 5 mg/kg, route oral; outline: as §1
Mus musculus = test: Antiinflammatory activity in po dosed Balb/c mouse assessed as inhibition of LPS-induced TNF-alpha release at plasma concentration of 5.7 nM administered 30 mins prior to LPS challenge measured after 2 hrs by ELISA; format: functional, organism-based
[12] = Fraction unbound in human plasma; format: ADME, cell-free
Histamine H3 receptor = Histamine H3 receptor (Homo sapiens, UniProt Q9Y5N1); test: Displacement of [3H]N-alpha-methylhistamine from human recombinant histamine H3 receptor expressed in SK-N-MC cells after 45 mins by competition binding analysis; format: cell-based
[13] = Clearance in Balb/c mouse at 2 mg/kg, iv; format: ADME, organism-based; design: dose 2 mg/kg, route intravenous; settings: in vivo
[14] = Permeability from basolateral to apical side in human Caco cells; format: ADME, cell-based; settings: Caco-2, read-out: permeability
[15] = Half life in Balb/c mouse at 20 mg/kg, po; format: ADME, organism-based; design: dose 20 mg/kg, route oral; settings: in vivo
[16] = Tmax in Sprague-Dawley rat at 50 mg/kg, po; format: ADME, organism-based; design: dose 50 mg/kg, route oral; settings: in vivo
[17] = AUC in Balb/c mouse at 2 mg/kg, iv; format: ADME, organism-based; design: dose 2 mg/kg, route intravenous; settings: plasma
[18] = target: Voltage-gated inwardly rectifying potassium channel KCNH2 (Homo sapiens, UniProt Q12809); test: Inhibition of human ERG channel transfected in HEK293 cells assessed as K+ current at up to 10 uM by patch clamp assay; format: cell-based
[19] = AUC in Sprague-Dawley rat at 2 mg/kg, iv; format: ADME, organism-based; design: dose 2 mg/kg, route intravenous; settings: plasma
[20] = Half life in rat at 10 mg/kg, po; format: ADME, organism-based; design: dose 10 mg/kg, route oral; settings: in vivo
[21] = Cmax in Sprague-Dawley rat at 200 mg/kg, po; format: ADME, organism-based; design: dose 200 mg/kg, route oral; settings: in vivo
[22] = Antagonist activity at monkey histamine H4 receptor; design: species or system Macaca mulatta
[23] = Half life in Sprague-Dawley rat at 10 mg/kg, po; format: ADME, organism-based; design: dose 10 mg/kg, route oral; settings: in vivo
Histamine H4 receptor [24] = target: Histamine H4 receptor (Homo sapiens, UniProt Q9H3N8); test: Antagonist activity at human histamine H4 receptor expressed in SK-N-MC cells assessed as reduction of histamine-induced inhibition of cAMP-mediated beta-galactosidase reporter gene activity treated 10 mins prior to histamine challenge by microplate reader analysis; format: functional, cell-based; settings: read-out: pA2 (converted)
[25] = Half life in dog liver microsomes; format: ADME, Canis lupus familiaris
[26] = Toxicity in rabbit purkinje fibers; format: tissue-based, Oryctolagus cuniculus, Purkinje fiber; settings: ex_vivo
[27] = Cmax in Balb/c mouse at 20 mg/kg, po; format: ADME, organism-based; design: dose 20 mg/kg, route oral; settings: in vivo
[28] = Half life in beagle dog at 10 mg/kg, po; format: ADME, organism-based, Canis lupus familiaris; design: dose 10 mg/kg, route oral; settings: in vivo
[29] = Oral bioavailability in Balb/c mouse at 20 mg/kg; format: ADME, organism-based; settings: in vivo
[30] = Tmax in Balb/c mouse at 20 mg/kg, po; format: ADME, organism-based; design: dose 20 mg/kg, route oral; settings: in vivo
[31] = Half life in Sprague-Dawley rat at 50 mg/kg, po; format: ADME, organism-based; design: dose 50 mg/kg, route oral; settings: in vivo
Salmonella typhimurium = test: Genotoxicity in Salmonella typhimurium by Ames test; format: toxicity, organism-based; settings: salmonella enterica subsp. enterica serovar typhimurium
[32] = Half life in mouse liver at 5 mg/kg, po administered as single dose by LC-MS/MS analysis; format: ADME, organism-based; design: dose 5 mg/kg, route oral; outline: as §1
[33] = Volume of distribution at steady state in Balb/c mouse at 2 mg/kg, iv; format: ADME, organism-based; design: dose 2 mg/kg, route intravenous; settings: in vivo, read-out: Vdss
[34] = Half life in rat liver microsomes; format: ADME
[35] = Oral bioavailability in Balb/c mouse at 5 mg/kg; format: ADME, organism-based; settings: in vivo
[36] = Fraction unbound in rat plasma; format: ADME, cell-free
[37] = Half life in human microsomes; format: ADME, Microsome
[38] = Half life in human liver microsomes; format: ADME
[39] = Tmax in mouse liver at 5 mg/kg, po administered as single dose by LC-MS/MS analysis; format: ADME, organism-based; design: dose 5 mg/kg, route oral; outline: as §1
[40] = Half life in Balb/c mouse at 2 mg/kg, iv; format: ADME, organism-based; design: dose 2 mg/kg, route intravenous; settings: in vivo
[41] = AUC in Sprague-Dawley rat at 500 mg/kg, po; format: ADME, organism-based; design: dose 500 mg/kg, route oral; settings: plasma
[42] = Oral bioavailability in rat at 10 mg/kg; format: ADME, organism-based; settings: in vivo
[43] = Oral bioavailability in Sprague-Dawley rat at 10 mg/kg; format: ADME, organism-based; settings: in vivo

Histamine H3 receptor, sequence (Q9Y5N1 whole entry): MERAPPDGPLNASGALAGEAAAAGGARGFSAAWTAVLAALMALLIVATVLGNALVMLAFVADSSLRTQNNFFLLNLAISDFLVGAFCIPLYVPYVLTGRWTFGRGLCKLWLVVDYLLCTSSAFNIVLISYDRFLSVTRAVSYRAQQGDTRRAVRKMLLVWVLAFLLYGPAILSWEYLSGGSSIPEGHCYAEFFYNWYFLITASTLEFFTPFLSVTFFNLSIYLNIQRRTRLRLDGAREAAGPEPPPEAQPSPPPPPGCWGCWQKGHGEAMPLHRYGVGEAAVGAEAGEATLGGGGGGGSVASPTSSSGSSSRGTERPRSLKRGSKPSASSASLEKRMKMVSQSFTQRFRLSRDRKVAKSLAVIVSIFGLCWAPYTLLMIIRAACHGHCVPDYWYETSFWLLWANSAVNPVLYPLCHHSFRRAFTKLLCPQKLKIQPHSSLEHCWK
Voltage-gated inwardly rectifying potassium channel KCNH2, sequence (Q12809 whole entry): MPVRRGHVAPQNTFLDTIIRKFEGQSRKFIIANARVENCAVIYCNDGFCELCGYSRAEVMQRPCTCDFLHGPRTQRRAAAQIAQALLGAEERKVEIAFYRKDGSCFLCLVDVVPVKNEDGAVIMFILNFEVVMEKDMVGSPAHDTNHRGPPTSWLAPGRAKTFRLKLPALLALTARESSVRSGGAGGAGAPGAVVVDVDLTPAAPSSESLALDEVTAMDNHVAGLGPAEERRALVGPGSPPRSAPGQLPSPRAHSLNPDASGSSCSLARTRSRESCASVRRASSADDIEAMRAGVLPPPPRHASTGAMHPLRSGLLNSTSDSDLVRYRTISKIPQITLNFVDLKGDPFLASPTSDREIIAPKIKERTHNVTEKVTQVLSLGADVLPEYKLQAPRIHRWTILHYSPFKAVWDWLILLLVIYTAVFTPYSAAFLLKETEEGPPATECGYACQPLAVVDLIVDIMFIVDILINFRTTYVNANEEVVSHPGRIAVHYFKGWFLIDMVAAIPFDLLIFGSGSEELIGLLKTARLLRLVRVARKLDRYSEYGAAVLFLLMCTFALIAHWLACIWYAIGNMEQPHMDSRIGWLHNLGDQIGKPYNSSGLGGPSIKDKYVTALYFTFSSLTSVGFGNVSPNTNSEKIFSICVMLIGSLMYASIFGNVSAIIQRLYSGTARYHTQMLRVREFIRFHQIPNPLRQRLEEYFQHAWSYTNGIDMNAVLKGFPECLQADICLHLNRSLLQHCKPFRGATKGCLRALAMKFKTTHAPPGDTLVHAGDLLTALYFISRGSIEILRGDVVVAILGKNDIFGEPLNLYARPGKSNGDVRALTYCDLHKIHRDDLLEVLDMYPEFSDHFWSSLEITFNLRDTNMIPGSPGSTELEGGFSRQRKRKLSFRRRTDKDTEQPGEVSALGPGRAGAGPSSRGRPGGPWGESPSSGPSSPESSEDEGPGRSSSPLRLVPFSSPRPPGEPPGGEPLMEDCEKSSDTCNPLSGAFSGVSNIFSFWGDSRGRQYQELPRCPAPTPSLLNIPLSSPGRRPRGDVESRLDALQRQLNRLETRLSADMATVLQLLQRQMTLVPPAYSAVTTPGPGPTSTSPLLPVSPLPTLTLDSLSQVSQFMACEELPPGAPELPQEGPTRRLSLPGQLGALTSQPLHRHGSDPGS
Histamine H4 receptor (Homo sapiens, UniProt Q9H3N8), sequence (Q9H3N8 whole entry): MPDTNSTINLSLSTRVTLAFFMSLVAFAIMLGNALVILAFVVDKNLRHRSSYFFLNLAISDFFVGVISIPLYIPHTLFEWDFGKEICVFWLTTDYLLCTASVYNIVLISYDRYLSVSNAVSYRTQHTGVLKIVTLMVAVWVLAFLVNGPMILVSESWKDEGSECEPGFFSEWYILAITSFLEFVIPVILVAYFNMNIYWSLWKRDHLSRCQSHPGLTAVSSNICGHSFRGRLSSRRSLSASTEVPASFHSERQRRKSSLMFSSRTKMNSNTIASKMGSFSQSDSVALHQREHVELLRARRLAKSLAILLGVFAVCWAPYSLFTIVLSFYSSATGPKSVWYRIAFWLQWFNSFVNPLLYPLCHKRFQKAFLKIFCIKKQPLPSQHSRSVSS

CC(C)c1cc(N2CC[C@@H](N)C2)nc(N)n1 [JNJ-39758979]
clearance [1]: 23.3 mL/min/kg
Tmax [2]: 6 h
AUC [3]: 1.4 µM·h
half-life [4]: > 2 h
Ki (Histamine H4 receptor [5]): 306 nM
Vd [6]: 19.9 L/kg
Kp [7]: 22.7
half-life [8]: 10.2 h
clearance [9]: 91.7 mL/min/kg
Ki [10]: ≥ 10000 nM
half-life [11]: 20.5 h
inhibition (Mus musculus): Active
fraction unbound [12]: 0.81
Ki (Histamine H3 receptor): 1040 nM
clearance [13]: 40 mL/min/kg
Papp B→A [14]: 22 ×10⁻⁶ cm/s
half-life [15]: 4.7 h
Tmax [16]: 2 h
AUC [17]: 3.27 µM·h
inhibition (INH) [18]: Not Active
AUC [19]: 1.4 µM·h
half-life [20]: 7.5 h
Cmax [21]: 4.91 µM
pA2 [22]: 7.5
half-life [23]: 5.7 h
Kb (Histamine H4 receptor [24]): 12.6 nM
half-life [25]: > 2 h
Activity [26]: Non-toxic
Cmax [27]: 5.03 µM
half-life [28]: 11.2 h
bioavailability [29]: 75%
Tmax [30]: 0.5 h
half-life [31]: 5.45 h
Activity (Salmonella typhimurium): Non-toxic
half-life [32]: 22.3 h
Vd [33]: 31 L/kg
half-life [34]: > 2 h
bioavailability [35]: 84%
fraction unbound [36]: 0.83
half-life [37]: > 3 h
half-life [38]: > 2 h
Tmax [39]: 2 h
half-life [40]: 7.8 h
AUC [41]: 184 µM·h
bioavailability [42]: 36%
bioavailability [43]: 35%
